Measured values as given in PubChem BioAssay AID602222 (Southern Research Specialized Biocontainment Screening …, 2012).
Active and inactive are the calls of the source.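 How the source made its calls: active means inhibition of 30% or more at any tested concentration; inactive means the rest.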

molecular target: M18 aspartyl aminopeptidase (Plasmodium falciparum 3D7); experiment: inhibition of malaria M18 aspartyl aminopeptidase – biochemical, QFRET, H-Glu-NHMec substrate, set 1, dose response (AID 602222); settings: recombinant PfM18AAP, H-Glu-NHMec fluorogenic substrate cleavage
How it was run: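 Test system: PFM18AAP, purified recombinant M18 aspartyl aminopeptidase of Plasmodium falciparum / Input: PFM18AAP enzyme at 5 µg/mL final / Buffer or medium: Cobalt-containing Tris-HCl buffer, pH 7.5 / Also added: H-Glu-NHMec substrate, 0.1 mM final / Doses: 10 concentrations, 1:2 steps, top 100 µM / Incubation: 90 min reaction at room temperature / Technique: NHMec release measured fluorometrically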

Row | Compound | IC50 [µM]
1 | Oc1ccc(-c2csc(NC3CCCC3)n2)cc1O | 13.1
2 | Oc1ccc(CCNc2c3ccccc3nc3ccccc23)cc1O | 4.3
3 | CN1CCN(c2nc(-c3ccc(O)c(O)c3)cs2)CC1 | 9.37
4 | CCc1ccc(NC(=O)Cc2nc(-c3ccc(O)c(O)c3)cs2)cc1 | 16.6
5 | Oc1ccc(-c2csc(Nc3ncccn3)n2)cc1O | 6.43
6 | CN1CCN(CCc2ccc(O)c(O)c2)CC1 | 27.1
7 | CN1CCN(CCCc2ccc(O)c(O)c2)CC1 | 13.3
8 | Oc1ccc(CCNc2ccnc3ccccc23)cc1O | 7.33

same assay, conditions: recombinant PfM18AAP, H-Glu-NHMec fluorogenic substrate cleavage; at 100 µM (top of the series)

Row | Compound | inhibition
9 | COc1ccc(CCCN2CCN(C)CC2)cc1OC | inactive
10 | COc1ccc(CCNC(c2ccccc2)c2ccccc2)cc1OC | inactive
